According to the array DNA melting data of Ke et al. (doi:10.1101/2024.01.08.574731):

What was measured:
[1] = folding enthalpy; higher = less favourable; fluorescence melt of hairpins on a sequencing array, two-state fit; details: sodium 0.088 M
Procedure, shortened: (§1)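 Folding enthalpy and melting temperature were estimated with bootstrapped two-state fits and combined across four replicates by inverse-variance weighting, with fitted temperatures raised by 9.35 °C to match UV melts. The data were Cy3 fluorescence of library hairpins, with annealed Cy3 and quencher oligos, on a sequenced MiSeq flow cell in 50 mM Na-HEPES pH 8.0, 25 mM NaCl, imaged in 2.5 °C steps up to 60 °C and normalised to pre-quench Cy3 and control constructs.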

[2] = melting temperature; fluorescence melt of hairpins on a sequencing array, two-state fit, raised by 9.35 °C to match UV melts; details: sodium 0.088 M
Procedure, shortened: as §1

| Sequence | folding enthalpy [1] [kcal/mol] | Tm [2] [°C] |
| --- | --- | --- |
| GATCGCCCCGGCGATC ((((((....)))))) | -33 | 69.2 |
| GATCGCCCTTGCGATC ((((((....)))))) | -29.8 | 66.9 |
| GATCGCCTAGCGATC ((((((...)))))) | -30.6 | 68.6 |
| GATCGCCTTCGCGATC ((((((....)))))) | -41 | 68.4 |
| GATCGCGAAAGCGAAATC ((((((....)))..))) | -9.22 | 37.2 |
| GATCGCGAAAGCGCAATC ((((((....)))..))) | -7.96 | 23.1 |
| GATCGCGAGCGCGATC ((((((....)))))) | -35.4 | 67.2 |
| GATCGCGCGAAAGCGATC (((..(((....)))))) | -25.8 | 60.1 |
| GATCGCGGAAACGCGACC (.(((((....))))).) | -10.5 | 49.2 |
| GATCGCTACCGCGATC ((((((....)))))) | -35.1 | 68.2 |
| GATCGCTAGTGCGATC ((((((....)))))) | -35.2 | 67 |
| GATCGCTATGGCGATC ((((((....)))))) | -30.2 | 69.1 |
| GATCGCTCGCGCGATC ((((((....)))))) | -31.7 | 67.4 |
| GATCGCTCTCGCGATC ((((((....)))))) | -34.2 | 67.6 |
| GATCGCTCTTGCGATC ((((((....)))))) | -38.9 | 68 |
| GATCGCTGATGCGATC ((((((....)))))) | -34.8 | 67.2 |
| GATCGCTGGCGCGATC ((((((....)))))) | -35.7 | 65.9 |
| GATCGCTGGGCGATC ((((((...)))))) | -35.6 | 68.8 |
| GATCGCTGGGGCGATC ((((((....)))))) | -32.2 | 69.1 |
| GATCGCTGTTGCGATC ((((((....)))))) | -28.7 | 67.8 |
| GATCGCTTCGGCGATC ((((((....)))))) | -35.6 | 67.6 |
| GATCGCTTGAGCGATC ((((((....)))))) | -27.6 | 67.6 |
| GATCGCTTGGCGATC ((((((...)))))) | -41.3 | 68.8 |
| GATCGCTTGTGCGATC ((((((....)))))) | -21.5 | 68 |

| Sequence | folding enthalpy [1] [kcal/mol] | Tm [2] [°C] |
| --- | --- | --- |
| GATCGGAAAACCGATC ((((((....)))))) | -35.5 | 51.2 |
| GATCGGAACACCGATC ((((((....)))))) | -39.9 | 55.2 |
| GATCGGAACTCCGATC ((((((....)))))) | -45.1 | 55.2 |
| GATCGGACGTCCGATC ((((((....)))))) | -47.5 | 62.7 |
| GATCGGACTCCCGATC ((((((....)))))) | -35.3 | 53.8 |
| GATCGGACTCCGATC ((((((...)))))) | -33.8 | 55.2 |
| GATCGGAGATCCGATC ((((((....)))))) | -27.6 | 56 |
| GATCGGAGGACCGATC ((((((....)))))) | -31.2 | 53.3 |
| GATCGGATATCCGATC ((((((....)))))) | -42.9 | 58.3 |
| GATCGGATCGCCGATC ((((((....)))))) | -32.2 | 55.8 |
| GATCGGATGACCGATC ((((((....)))))) | -29.8 | 55.8 |
| GATCGGATTCCCGATC ((((((....)))))) | -36 | 55.5 |
| GATCGGCAAACCGATC ((((((....)))))) | -36.1 | 56.5 |
| GATCGGCAACCCGATC ((((((....)))))) | -38.5 | 54.4 |
| GATCGGCACCCGATC ((((((...)))))) | -35.9 | 55 |
| GATCGGCAGACCGATC ((((((....)))))) | -38 | 57.5 |
| GATCGGCAGCCGATC ((((((...)))))) | -50.7 | 55.2 |
| GATCGGCAGTCCGATC ((((((....)))))) | -37.7 | 56.7 |
| GATCGGCCCCCCGATC ((((((....)))))) | -37.1 | 56.1 |
| GATCGGCCCCCGATC ((((((...)))))) | -44.9 | 56 |
| GATCGGCGAAAGCCATC (((.(((....)))))) | -11 | 35.7 |
| GATCGGCGCCCCGATC ((((((....)))))) | -39.7 | 56.8 |
| GATCGGCTACCCGATC ((((((....)))))) | -41 | 54.9 |
| GATCGGCTTACCGATC ((((((....)))))) | -35.4 | 57.7 |

| Sequence | folding enthalpy [1] [kcal/mol] | Tm [2] [°C] |
| --- | --- | --- |
| GATCGGCTTTCCGATC ((((((....)))))) | -37 | 58.6 |
| GATCGGGACCCGATC ((((((...)))))) | -41.2 | 56.9 |
| GATCGGGATCCGATC ((((((...)))))) | -39.3 | 55.6 |
| GATCGGGATGCCGATC ((((((....)))))) | -42.1 | 57.4 |
| GATCGGGCGACCGATC ((((((....)))))) | -44.9 | 63.1 |
| GATCGGGCGGCCGATC ((((((....)))))) | -57.9 | 61.8 |
| GATCGGGCTGCCGATC ((((((....)))))) | -46.5 | 57.1 |
| GATCGGGGAAACCCGACC (.(((((....))))).) | -13.6 | 43.5 |
| GATCGGGGAAACCCGATC (((((((....))))))) | -42.5 | 69 |
| GATCGGGGAAACCTGGTC ((.(.((....)).).)) | -22.6 | 36.3 |
| GATCGGGGGACCGATC ((((((....)))))) | -36.2 | 61.9 |
| GATCGGGGGGCCGATC ((((((....)))))) | -53.6 | 57.3 |
| GATCGGGGGTCCGATC ((((((....)))))) | -34.3 | 57 |
| GATCGGGGTTCCGATC ((((((....)))))) | -36.9 | 59 |
| GATCGGGTCTCCGATC ((((((....)))))) | -41.2 | 59.1 |
| GATCGGTAAGCCGATC ((((((....)))))) | -49.4 | 58.9 |
| GATCGGTACGCCGATC ((((((....)))))) | -38.6 | 63.6 |
| GATCGGTATACCGATC ((((((....)))))) | -36.7 | 64.3 |
| GATCGGTATCCCGATC ((((((....)))))) | -34.5 | 57.3 |
| GATCGGTCAACCGATC ((((((....)))))) | -39.2 | 57.5 |
| GATCGGTCCACCGATC ((((((....)))))) | -50 | 60.9 |
| GATCGGTCTACCGATC ((((((....)))))) | -39.3 | 62.3 |
| GATCGGTGAGCCGATC ((((((....)))))) | -48.6 | 60.8 |
| GATCGGTTCTCCGATC ((((((....)))))) | -44.3 | 60.6 |

| Sequence | folding enthalpy [1] [kcal/mol] | Tm [2] [°C] |
| --- | --- | --- |
| GATCGGTTGACCGATC ((((((....)))))) | -33.9 | 60.3 |
| GATCGGTTGCCCGATC ((((((....)))))) | -32.5 | 57.2 |
| GATCGGTTTACCGATC ((((((....)))))) | -37.4 | 68.6 |
| GATCGTAAGGACGATC ((((((....)))))) | -31.8 | 53.4 |
| GATCGTAATGACGATC ((((((....)))))) | -34.3 | 52.8 |
| GATCGTACAACGATC ((((((...)))))) | -37.4 | 56.5 |
| GATCGTACAGACGATC ((((((....)))))) | -54.1 | 52.5 |
| GATCGTACGAACGATC ((((((....)))))) | -34.3 | 53.3 |
| GATCGTACGCACGATC ((((((....)))))) | -37.4 | 55.1 |
| GATCGTAGAAACGATC ((((((....)))))) | -35.2 | 51.1 |
| GATCGTATAAACGATC ((((((....)))))) | -31.9 | 54.7 |
| GATCGTATATACGATC ((((((....)))))) | -35.1 | 56.6 |
| GATCGTATTGACGATC ((((((....)))))) | -22.8 | 55 |
| GATCGTCAATACGATC ((((((....)))))) | -39.2 | 54.6 |
| GATCGTCACCACGATC ((((((....)))))) | -40.9 | 54 |
| GATCGTCACTACGATC ((((((....)))))) | -46.1 | 55 |
| GATCGTCAGACGATC ((((((...)))))) | -35.2 | 52.5 |
| GATCGTCAGCACGATC ((((((....)))))) | -27.8 | 52.6 |
| GATCGTCATCACGATC ((((((....)))))) | -43.8 | 52.2 |
| GATCGTCATGACGATC ((((((....)))))) | -40.3 | 61.4 |
| GATCGTCCATACGATC ((((((....)))))) | -41.8 | 54.8 |
| GATCGTCCGAACGATC ((((((....)))))) | -39.2 | 55.2 |
| GATCGTCCTACGATC ((((((...)))))) | -38.6 | 56.5 |
